# Measured values collected from several papers.
# Protocols differ between the studies behind these lines.
Compound,test,system,setting,measurement,value
Cc1c(N(C)C)ccc2cc(C(=O)NS(=O)(=O)c3ccccc3-c3ccccc3)oc12,,,pH 7.5,logD,2.1
O=c1ccc2ccc(O)cc2o1,metabolic stability,"Sprague-Dawley rat, hepatocytes",1 µM,hepatocyte CLint,61 µL/min/10⁶ cells
O=C(O)Cc1ccccc1Nc1c(Cl)cccc1Cl,metabolic stability,"Sprague-Dawley rat, hepatocytes","0.5 µM, pH 7.4",hepatocyte CLint,66 µL/min/10⁶ cells
O=c1ccc2ccc(O)cc2o1,metabolic stability,"rat, liver microsomes",,scaled CLint,1030 mL/min/kg
C=C(F)C(=O)N1CCN(c2nc(OC[C@@H]3CCCN3C)nc3c2CCN(c2cccc4cccc(Cl)c24)C3)C[C@@H]1CC#N,potentiometric,,pH 7.4,logD,3.6
Cc1ccc(Cn2cc(C(=O)NN)c(=O)c3cc(Oc4ccccc4)ccc32)cc1,shake flask,PBS,"2 h, pH 7.4",logD,2
CC(/C=C/C=C(\C)C(=O)O)=C\C=C\C=C(C)\C=C\C=C(/C)C(=O)O,shake flask,PBS,"2 h, pH 7.4",logD,0.7
CCOc1ccc2ccc(=O)oc2c1,metabolic stability,"male Sprague-Dawley rat, hepatocytes",1 µM,hepatocyte CLint,52.8 µL/min/10⁶ cells
CCn1ccc2c([C@](O)(c3cnc(C(F)(F)F)c(Cl)c3)C3CC3)n(C)nc2c1=O,metabolic stability,"male Sprague-Dawley rat, hepatocytes","0.5 µM, pH 7.4",hepatocyte CLint,3.3 µL/min/10⁶ cells
C[C@H]1Oc2cc(cnc2N)-c2c(nn(C)c2C#N)CN(C)C(=O)c2ccc(F)cc21,,"bovine, serum",,fraction unbound,0.98
CCn1cc(C)c2c([C@H](N)c3ccc(C(F)(F)F)nc3)n(C)nc2c1=O,metabolic stability,"male Sprague-Dawley rat, hepatocytes","0.5 µM, pH 7.4",hepatocyte CLint,1.9 µL/min/10⁶ cells
Cc1c(C(=O)O)ccc2c3n(nc12)[C@@H]1[C@H](C3)N(CC2CC2)[C@@]2(C(=O)Nc3cc(Cl)ccc32)[C@H]1c1cccc(Cl)c1F,,"bovine, serum",,fraction unbound,0.045
COCCc1ccc(OCC(O)CNC(C)C)cc1 (stereo not drawn),metabolic stability,"Sprague-Dawley rat, hepatocytes","0.5 µM, pH 7.4",hepatocyte CLint,35 µL/min/10⁶ cells
O=C1CC[C@H](N2Cc3cc(N4CCN(CC5CCN(c6ccc([C@@H]7c8ccc(O)cc8CC[C@@H]7c7ccccc7)cc6)CC5)CC4)ccc3C2=O)C(=O)N1,metabolic stability,"Sprague-Dawley rat, hepatocytes",1 µM,hepatocyte CLint,8.4 µL/min/10⁶ cells
COc1cc2nc3n(c(=O)c2cc1Cl)CC[C@@H]1[C@@H]3CCCN1CC1COC1,shake flask,aqueous buffer,"1 h, pH 7.4",logD,2.3
